Here are results for five compounds from paper PMC2261226 (EMBO Reports, 2008).

Substitutions are numbered along the chain they refer to. Some results are limits rather than exact numbers.

In assay [1] the target is AIRE–PHD1 wild type (UniProt O43918). The assay is described as follows: other fluorescence titration.
The target is the same in assay [2]. The assay is described as follows: ITC.
The target of assay [3] is T1, AIRE–PHD1 D312A (Homo sapiens, UniProt O43918, D312A).
T1 sequence (O43918 296-343 D312A limits assumed): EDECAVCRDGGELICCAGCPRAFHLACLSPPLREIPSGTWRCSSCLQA
The assay is described as follows: Isothermal titration calorimetry, AIRE-PHD1 D312A. In kind it is binding. In outline: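 ITC of H3K4me0 (histone H3, non-methylated K4) peptide binding to the AIRE–PHD1 D312A mutant. Sequential heat pulses were integrated, corrected for heat of dilution, and fit to a single-site binding model by nonlinear least squares to give N, Kd, ΔH and ΔS. ND denotes binding too weak to quantify reliably.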

In assay [4] the target is T2, AIRE–PHD1 WT (Homo sapiens, UniProt O43918).
T2 sequence (O43918 293-349 limits assumed): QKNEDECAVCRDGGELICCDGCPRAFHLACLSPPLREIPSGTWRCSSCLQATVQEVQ
The assay is described as follows: biochemical. The assay is classed as binding.

The target of assay [5] is T3, AIRE–PHD1 D297A (Homo sapiens, UniProt O43918, D297A).
T3 sequence (O43918 290-349 D297A): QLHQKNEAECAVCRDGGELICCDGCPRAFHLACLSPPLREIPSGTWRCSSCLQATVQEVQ
The assay is described as follows: Isothermal titration calorimetry, AIRE-PHD1 D297A. In kind it is binding.

The target of assay [6] is T1, AIRE–PHD1 D312A. The assay is described as follows: Tryptophan fluorescence titration, AIRE-PHD1 D312A. The assay is classed as binding. Summed up: (§1)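 Tryptophan fluorescence spectroscopy titration of AIRE–PHD1 point mutants with histone H3 peptides: H3K4me0 for all; D297A also with H3K4me3. Dissociation constants were derived from the titrations. ND denotes binding too weak to quantify reliably.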

Assay [7] deals with AIRE–PHD1 WT (Homo sapiens, UniProt O43918). The assay is described as follows: Tryptophan fluorescence titration, AIRE-PHD1 wild type. In kind it is binding.
The next assay deals with T4, AIRE–PHD1 V301M (Homo sapiens, UniProt O43918, V301M).
T4 sequence (O43918 296-343 V301M limits assumed): T1 sequence (O43918 296-343 D312A limits assumed) with V6M, A17D
The assay is described as follows: Tryptophan fluorescence titration, AIRE-PHD1 V301M. In kind it is binding. Summed up:
as §1

The target in the next assay is T5, AIRE–PHD1 C311Y (Homo sapiens, UniProt O43918, C311Y).
T5 sequence (O43918 296-343 C311Y limits assumed): T1 sequence (O43918 296-343 D312A limits assumed) with C16Y, A17D
The assay is described as follows: Tryptophan fluorescence titration, AIRE-PHD1 C311Y. In kind it is binding. In outline:
as §1

Assay [8] concerns the target T3, AIRE–PHD1 D297A. The assay is described as follows: Tryptophan fluorescence titration, AIRE-PHD1 D297A. The assay is classed as binding. In outline:
as §1

The next assay has as its system AIRE–PHD1. The assay is described as follows: Histone pull-down after EDTA treatment. The note with it: 50 mM EDTA, overnight 4 °C prior to histone binding. Summed up: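 AIRE–PHD1 expressed as a glutathione-S-transferase (GST) fusion and incubated with whole histones. Bound H3 detected by western blot with anti-H3; GST-PHD protein visualised by Coomassie staining.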

Assay [9] concerns the target AIRE–PHD1 wild type (UniProt O43918). The assay is described as follows: NMR titration.

Regarding “histone H3 N-terminal peptide H3K4me1 (NMR, fluorescence, ITC)”, the values for the Kd in the assay with AIRE–PHD1 wild type [1] and with AIRE–PHD1 wild type [2] were 21.4 µM and 55.6 µM, respectively.
Take `C[C@H](N)C(=O)N[C@@H](CCCNC(=N)N)C(=O)N[C@H](C(=O)N[C@@H](CCCCN)C(=O)N[C@@H](CCC(N)=O)C(=O)N[C@H](C(=O)N[C@@H](C)C(=O)N[C@@H](CCCNC(=N)N)C(=O)N[C@@H](CCCCN)C(=O)N[C@@H](CO)C(=O)O)[C@@H](C)O)[C@@H](C)O` [H3K4me0]: the Kd at AIRE–PHD1 D312A [3] is over 714 µM; at AIRE–PHD1 WT [4], 6.5 ± 0.2 µM; at AIRE–PHD1 D297A [5], 147 ± 6.1 µM; on AIRE–PHD1 D312A [6] it was over 500 µM; on AIRE–PHD1 WT [7], 4.7 ± 0.8 µM; on AIRE–PHD1 V301M it was 6.8 ± 0.4 µM. In addition, the Kd on AIRE–PHD1 C311Y is over 500 µM; on AIRE–PHD1 D297A [8], 173 ± 18.6 µM.
With `O=C(O)CN(CCN(CC(=O)O)CC(=O)O)CC(=O)O` [EDTA], in the assay with AIRE–PHD1, the “effect on H3 binding, in words” value was “greatly reduced”.
With “histone H3 N-terminal peptide H3K4me2 (NMR, fluorescence, ITC)”, the figures for the Kd in the assay with AIRE–PHD1 wild type [1] and with AIRE–PHD1 wild type [2] were over 500 µM and 714 µM, respectively.
On to “histone H3 N-terminal peptide H3K4me0 (NMR, fluorescence, ITC)”, for which the maximum average chemical shift change with AIRE–PHD1 wild type [9] worked out at 0.9 p.p.m.
